Source: publication PMC5217871 (Journal of Diabetes Investigation, 2016)
“Also recorded” adds a separate entry of the source. Where two headings read alike, the source gives them in different places.

Key:
[1] = cited from earlier work
[2] = type: in vivo, healthy Japanese men; conditions: for Accumulation ratio (day 15/day 1) AUC0–168h / Accumulation ratio (day 15/day 1) Cmax / Accumulation ratio (day 15/day 1) Ctrough: geometric mean ratio (90% CI)
Method in brief: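 Blood went into dipotassium-EDTA tubes, was spun 10 min at 1000–1300 g, and plasma was frozen at −20°C. Assay was online-extraction turbulent-flow LC, LLOQ 1.0 ng/mL. Accumulation was the day 15/day 1 geometric mean ratio, computed on the log scale with CIs. For the food comparison, 10 mg single doses were given after a ≥10-h fast or after a 411-kcal Japanese breakfast finished 10 min predose.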

[3] = Urine pharmacokinetics; type: in vivo, healthy Japanese men; conditions: male, human, 50 mg
Method in brief: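 After the 50 mg once-weekly dose on day 15, urine was collected predose (day 1) and at intervals up to 168 h. Tween 20 was added to 0.2% final and samples were stored at −20°C. The assay was LC online extraction, LLOQ 40 ng/mL. Amount excreted was the sum of concentration × volume per interval, fraction excreted was amount/dose, and renal clearance was amount/AUC0–168h.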

[4] = molecular target: T1, plasma DPP‐4 activity (Homo sapiens, UniProt P27487); assay: Percent inhibition of plasma DPP-4 activity from baseline; type: in vivo, healthy Japanese men; conditions: for DPP-4 percent inhibition from baseline, LS mean (95% CI) / DPP-4 percent inhibition, difference from placebo, difference in LS means (90% CI): 168 h post-dose
T1 sequence (P27487 39-766): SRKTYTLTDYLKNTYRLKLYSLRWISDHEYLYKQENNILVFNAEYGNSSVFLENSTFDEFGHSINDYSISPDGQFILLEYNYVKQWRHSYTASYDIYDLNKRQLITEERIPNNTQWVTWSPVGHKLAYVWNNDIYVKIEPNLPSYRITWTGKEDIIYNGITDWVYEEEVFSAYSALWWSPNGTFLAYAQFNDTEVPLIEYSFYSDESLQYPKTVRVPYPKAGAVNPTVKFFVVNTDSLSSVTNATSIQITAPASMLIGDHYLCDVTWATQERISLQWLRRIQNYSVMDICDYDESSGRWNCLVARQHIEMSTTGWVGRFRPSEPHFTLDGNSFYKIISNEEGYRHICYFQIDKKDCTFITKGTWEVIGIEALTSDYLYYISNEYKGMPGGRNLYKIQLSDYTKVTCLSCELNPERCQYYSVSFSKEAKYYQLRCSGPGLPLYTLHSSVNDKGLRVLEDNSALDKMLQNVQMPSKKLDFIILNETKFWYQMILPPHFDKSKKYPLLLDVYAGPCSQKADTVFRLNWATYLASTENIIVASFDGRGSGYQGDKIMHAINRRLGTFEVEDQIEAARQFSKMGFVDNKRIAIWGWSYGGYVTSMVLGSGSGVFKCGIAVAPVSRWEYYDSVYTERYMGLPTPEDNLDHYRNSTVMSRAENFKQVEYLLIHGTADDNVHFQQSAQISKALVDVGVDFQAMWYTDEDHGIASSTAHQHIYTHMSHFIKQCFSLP
Method in brief: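 Healthy men received 1–50 mg orally once weekly for 3 weeks. Blood was drawn predose and at set times on days 1 and 15; 4-h and 24-h samples preceded meals. EDTA plasma was incubated with glycyl-prolyl-paranitroanilide, and the absorbance rise at 390 nm was read from 4 to 14 min (LOQ 0.6 mOD/min). Inhibition was taken versus pretreatment and analysed by a log-scale mixed model (treatment, day, interaction; participant random).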

[5] = molecular target: T1, plasma DPP‐4 activity; type: in vivo, healthy Japanese men; conditions: pharmacokinetic/pharmacodynamic Emax model
Method in brief: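 For each participant, percent inhibition of plasma DPP-4 activity (chromogenic glycyl-prolyl-paranitroanilide substrate, 390 nm) was paired with plasma drug concentration after single oral doses. A population three-parameter Emax model (Emax, EC50, Hill slope) was fitted, and the 80% effective concentration was derived from it.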

[6] = Safety and tolerability assessments; type: in vivo, healthy Japanese men
Method in brief: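 Part 1 used single doses of 5–100 mg and part 2 used 1–50 mg once weekly for 3 weeks, each with placebo. Adverse events were recorded throughout and rated for intensity, duration, severity, outcome and drug relationship. Vital signs, physical and neurological exams, 12-lead ECGs, laboratory tests and glucometer readings were taken predose, post-dose and post-study. Events were tabulated by dose, with change-from-baseline summaries.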

[7] = concentration range for 50 mg q.w. dosing; ref unpubl. data; cited from earlier work
[8] = no reference given; cited from earlier work
[9] = test system: OAT1; conditions: no reference given; cited from earlier work
[10] = test system: OAT3; conditions: no reference given; cited from earlier work
[11] = test system: OCT2; conditions: no reference given; cited from earlier work
[12] = test system: active glucagon‐like peptide‐1; conditions: healthy males; earlier study; cited from earlier work
[13] = multiple dose 1 mg q.w., day 15
[14] = multiple dose 10 mg q.w., day 15
[15] = multiple dose 25 mg q.w., day 15
[16] = multiple dose 50 mg q.w., day 15
[17] = single 5–100 mg and multiple 1–50 mg q.w. doses
[18] = single 5–100 mg and multiple 1–50 mg q.w. doses, listed as Omarigliptin

Cn1c(=O)cc(N2CCC[C@@H](N)C2)n(Cc2ccccc2C#N)c1=O [alogliptin]
renal clearance compared with typical glomerular filtration rates [1]: higher renal clearance than typical glomerular filtration rates

CS(=O)(=O)n1cc2c(n1)CN([C@H]1CO[C@H](c3cc(F)ccc3F)[C@@H](N)C1)C2 [omarigliptin]
Accumulation ratio (day 15/day 1) AUC0–168h ([2]; 1 mg q.w. for 3 weeks): 1.35 (1.27–1.44)
Accumulation ratio (day 15/day 1) Cmax ([2]; 1 mg q.w. for 3 weeks): 1.36 (1.13–1.63)
Accumulation ratio (day 15/day 1) Ctrough ([2]; 1 mg q.w. for 3 weeks): 1.24 (1.06–1.44)
Accumulation ratio (day 15/day 1) AUC0–168h ([2]; 10 mg q.w. for 3 weeks): 1.09 (1.04–1.15)
Accumulation ratio (day 15/day 1) Cmax ([2]; 10 mg q.w. for 3 weeks): 1.18 (1.00–1.38)
Accumulation ratio (day 15/day 1) Ctrough ([2]; 10 mg q.w. for 3 weeks): 0.97 (0.86–1.10)
effect of food on pharmacokinetics ([2]; 10 mg single dose with Japanese standard breakfast): did not meaningfully alter the pharmacokinetics
Accumulation ratio (day 15/day 1) AUC0–168h ([2]; 25 mg q.w. for 3 weeks): 1.05 (1.00–1.11)
Accumulation ratio (day 15/day 1) Cmax ([2]; 25 mg q.w. for 3 weeks): 0.87 (0.75–1.02)
Accumulation ratio (day 15/day 1) Ctrough ([2]; 25 mg q.w. for 3 weeks): 1.11 (0.98–1.26)
Accumulation ratio (day 15/day 1) AUC0–168h ([2]; 50 mg q.w. for 3 weeks): 1.03 (0.97–1.09)
Accumulation ratio (day 15/day 1) Cmax ([2]; 50 mg q.w. for 3 weeks): 1.21 (1.02–1.43)
Accumulation ratio (day 15/day 1) Ctrough ([2]; 50 mg q.w. for 3 weeks): 1.03 (0.90–1.18)
accumulation ratio (day 15/day 1) AUC0–168h, range ([2]; 1–50 mg q.w. for 3 weeks): 1.03–1.35
accumulation ratio (day 15/day 1) Cmax, range ([2]; 1–50 mg q.w. for 3 weeks): 0.87–1.36
accumulation ratio (day 15/day 1) trough plasma concentration, range ([2]; 1–50 mg q.w. for 3 weeks): 0.97–1.24
half-life ([2]; male, human, plasma, po, 10 mg, t½, single dose 10 mg, fed, geometric mean (%CV)): 89.5 h
dose proportionality of AUC0–168h and trough plasma concentration ([2]; multiple dose 1–50 mg q.w.): less than dose‐proportional
dose proportionality of Cmax ([2]; multiple dose 1–50 mg q.w.): dose‐proportional
time at which steady state was reached ([2]; multiple q.w. dosing, all doses tested): after the first dose
AUC0–168h geometric mean ratio (fed/fasted) ([2]; single dose 10 mg, GMR, 90% CI): 0.97 (0.90–1.03)
AUC0–∞ geometric mean ratio (fed/fasted) ([2]; single dose 10 mg, GMR, 90% CI): 1.03 (0.96–1.11)
C168h geometric mean ratio (fed/fasted) ([2]; single dose 10 mg, GMR, 90% CI): 1.13 (0.93–1.37)
Cmax geometric mean ratio (fed/fasted) ([2]; single dose 10 mg, GMR, 90% CI): 0.75 (0.65–0.86)
dose proportionality of AUC0–∞, AUC0–168h and Cmax ([2]; single dose 5–100 mg): approximately dose‐proportional
dose proportionality of C168h ([2]; single dose 5–100 mg): less than dose‐proportional
CL renal ([3]; urine and plasma, oral): 50 to 68 mL/min
CL renal ([3]; urine, po): 38.3 mL/min
percent inhibition of DPP‐4 activity from baseline at 168 h, range ([4]; 1–50 mg q.w., after 3 weeks dosing): 51.3–90.2%
DPP-4 percent inhibition from baseline, LS mean (95% CI) [4, 13]: 51.33 (29.67–66.32) %
DPP-4 percent inhibition, difference from placebo, difference in LS means (90% CI) [4, 13]: 42.48 (31.06–54.19) %
DPP-4 percent inhibition from baseline, LS mean (95% CI) [4, 14]: 83.26 (77.03–87.80) %
DPP-4 percent inhibition, difference from placebo, difference in LS means (90% CI) [4, 14]: 74.41 (65.73–83.59) %
DPP-4 percent inhibition from baseline, LS mean (95% CI) [4, 15]: 87.52 (83.55–90.53) %
DPP-4 percent inhibition, difference from placebo, difference in LS means (90% CI) [4, 15]: 78.67 (70.36–87.51) %
DPP-4 percent inhibition from baseline, LS mean (95% CI) [4, 16]: 90.23 (86.59–92.88) %
DPP-4 percent inhibition, difference from placebo, difference in LS means (90% CI) [4, 16]: 81.37 (73.30–90.00) %
DPP-4 percent inhibition from baseline, LS mean (95% CI) ([4]; single dose 5 mg): 79.20 (76.17–81.85) %
DPP-4 percent inhibition, difference from placebo, difference in LS means (90% CI) ([4]; single dose 5 mg): 87.89 (80.96–95.09) %
DPP-4 percent inhibition from baseline, LS mean (95% CI) ([4]; single dose 10 mg (fasted)): 77.39 (74.14–80.24) %
DPP-4 percent inhibition, difference from placebo, difference in LS means (90% CI) ([4]; single dose 10 mg (fasted)): 86.09 (79.05–93.38) %
DPP-4 percent inhibition from baseline, LS mean (95% CI) ([4]; single dose 10 mg (fed)): 73.90 (70.14–77.18) %
DPP-4 percent inhibition, difference from placebo, difference in LS means (90% CI) ([4]; single dose 10 mg (fed)): 82.59 (75.36–90.06) %
DPP-4 percent inhibition from baseline, LS mean (95% CI) ([4]; single dose 25 mg): 85.97 (83.66–87.95) %
DPP-4 percent inhibition, difference from placebo, difference in LS means (90% CI) ([4]; single dose 25 mg): 94.66 (88.11–101.49) %
DPP-4 percent inhibition from baseline, LS mean (95% CI) ([4]; single dose 50 mg): 86.76 (84.59–88.63) %
DPP-4 percent inhibition, difference from placebo, difference in LS means (90% CI) ([4]; single dose 50 mg): 95.45 (88.95–102.25) %
DPP-4 percent inhibition from baseline, LS mean (95% CI) ([4]; single dose 100 mg): 94.01 (93.03–94.85) %
DPP-4 percent inhibition, difference from placebo, difference in LS means (90% CI) ([4]; single dose 100 mg): 102.70 (96.60–109.11) %
inhibition from baseline of DPP‐4 activity maintained for 168 h ([4]; single and multiple q.w. administration at a dose of 25 mg or higher): Greater than 80%
Emax value [5]: 96.5 % inhibition
estimated 80% effective concentration [5]: 11.4 nmol
drug‐related clinical adverse events after omarigliptin ([6]; part 1, single dosing): five
drug‐related adverse events ([6]; part 2, multiple dosing): Eight
total clinical adverse events ([6]; part 2, multiple dosing, nine participants): 13
adverse events of hypoglycemia [6, 17]: no adverse events of hypoglycemia
serious clinical or laboratory adverse events [6, 17]: no serious clinical or laboratory adverse events; also recorded: No deaths, serious adverse events or laboratory adverse events were reported
tolerability [6, 17]: well tolerated
adverse events of hypoglycemia [6, 18]: no hypoglycemia being reported
tolerability [6, 18]: generally well tolerated
changes from baseline in laboratory, vital signs, glucose monitoring or ECG parameters ([6]; whole study): no clinically significant, consistent treatment‐related or dose‐related changes from baseline
discontinuation because of an adverse event ([6]; whole study): no participants were discontinued
intensity of adverse events ([6]; whole study, all resolved by the end of the study): mild or moderate intensity
free fraction of omarigliptin in humans [7]: 56–76%
permeability [8]: high permeability
substrate of drug transporter OAT1 [9]: not a substrate
substrate of drug transporter OAT3 [10]: not a substrate
substrate of drug transporter OCT2 [11]: not a substrate
enhancement of post‐meal active glucagon‐like peptide‐1 [12]: approximately twofold

N[C@@H](CC(=O)N1CCn2c(nnc2C(F)(F)F)C1)Cc1cc(F)c(F)cc1F [sitagliptin]
renal clearance compared with typical glomerular filtration rates [1]: higher renal clearance than typical glomerular filtration rates

Cn1c(=O)cc(N2CCC[C@@H](N)C2)n(Cc2cc(F)ccc2C#N)c1=O [trelagliptin]
renal clearance compared with typical glomerular filtration rates [1]: higher renal clearance than typical glomerular filtration rates
